Test results published in paper PMC7617399 (Nature microbiology, 2016).
Like-named read-outs stand apart in the source and are kept apart here.

Assays:
ORF57-UAP56 interaction = ORF57-UAP56 interaction (Homo sapiens, UniProt Q13838); experiment: Co-immunoprecipitation of ORF57 with UAP56; format: cell-based, KSHV / human; conditions: nucleotide added to HEK-293T lysates (1.25 mM or concentration series)
In short: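 1×10^6 HEK-293T transfected with 1 μg ORF57-GFP or GFP plasmid (Lipofectamine), lysed after 24 h on ice for 20 min in modified RIPA (50 mM Tris/HCl, 150 mM NaCl, 1% NP40-alternative, pH 7.6) plus RNase A. Lysate clarified, pre-cleared on protein A for 2 h at 4°C, pulled down on GFP-trap beads with ATP, ADP or ATPγS for 2.5 h at 4°C. Western blot.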

recombinant GST-UAP56 = recombinant GST-UAP56 (Homo sapiens, UniProt Q13838); experiment: Microscale thermophoresis binding to UAP56; conditions: read-out: KD (microscale thermophoresis); FITC-labelled GST-UAP56, 37°C
In short: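 GST-UAP56 FITC-labelled, desalted into 20 mM HEPES pH 7.4 with 2 mM MgCl2, used at 100–500 nM. Titrated with test compound in a 1:1 serial dilution from 4.5 mM, final DMSO 20% (v/v). LED power 10–60%, 37°C. KD fitted in thermophoresis mode. Biological replicates.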

TREx BCBL1-Rta cells [1] = experiment: Apoptosis assay; format: cell-based, human; conditions: 72 h, CCT018159 at 2.5 μM
In short: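 TREx BCBL1-Rta cells exposed to DMSO or test compound for 72 h, washed, then incubated in HEPES buffer with Annexin-V-fluorescein plus propidium iodide to mark apoptotic and necrotic cells. Analysis by flow cytometry. Biological replicates.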

HSP90 = conditions: read-out: Ki (HSP90); reported value; cited from earlier work
HEK-293T cells = experiment: MTS cell viability assay, HEK-293T; format: cell-based, human
In short: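 MTS assay: HEK-293T plated at 0.5×10^6 cells/ml 24 h ahead, then given test compound in DMSO (0.1% of volume, also added to controls). Readings normalised to DMSO wells, n = 5. CC50 from four-parameter variable-slope non-linear regression.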

KSHV = experiment: Infectious KSHV virion production; format: cell-based; conditions: 2.5 μM, supernatant 72 h after induction
In short: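 0.8×10^6 TREx BCBL1-Rta cells reactivated with 2 μg/ml doxycycline and treated with test compound or DMSO. Supernatants filtered at 72 h and used 1:1 on 1×10^6 HEK-293T. At 24 h post-infection, TRIzol RNA assayed by qRT-PCR for viral mRNA, normalised to GAPDH, shown as fold change against DMSO.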

[2] = target: ADP-bound purified recombinant UAP56 (Homo sapiens, UniProt Q13838); experiment: ADP displacement assay; format: binding
In short: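 Pre-formed ADP-bound enzyme: 5 μM GST-UAP56 (E. coli BL-21) run with 5 μM ATP for 30 min under ATPase-assay buffer conditions. Leftover ATP depleted with ADP-Glo reagent, then test compound added at rising concentrations and incubated 37°C for 30 min. Freed ADP converted to ATP and read by luminescence. n = 3 biological replicates.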

[3] = system: KSHV minor capsid protein (mCP) expression in TREx BCBL1-Rta cells; experiment: Viral late protein mCP expression; format: cell-based; conditions: for EC50: read-out: EC50 24 h (μM) (mCP expression)
HCMV = experiment: Infectious HCMV virion production; format: cell-based
TREx BCBL1-Rta cells [4] = experiment: MTS cell viability assay, TREx BCBL1-Rta; format: cell-based, human; conditions: TREx BCBL1-Rta, MTS, mean ± s.e.m.
In short: (§1)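 MTS assay: TREx BCBL1-Rta plated at 1×10^6 cells/ml and treated at once with test compound in DMSO (0.1% of volume, also added to controls). Viability read at 24 and 72 h. Biological replicates.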

[5] = system: ORF57-mediated nuclear retention of cellular bulk mRNA in HEK-293T cells; experiment: Fluorescence in situ hybridization of poly; format: cell-based, human; conditions: ORF57-GFP expressing HEK-293T, 24 h treatment
In short: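 HEK-293T transfected with GFP or ORF57-GFP for 6 h, then DMSO or test compound for 24 h. Poly(A) RNA detected with 5′ Alexa Fluor 546-labelled oligo dT(70) probe, nuclei stained with DAPI, confocal imaging. Cells showing nuclear mRNA retention counted. 4 independent experiments.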

[6] = system: ORF57-mediated ORF47 mRNA stabilization and export in HEK-293T cells; experiment: Viral mRNA export assay; format: cell-based, KSHV; conditions: 2.5 μM, 18 h
In short: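 HEK-293T co-transfected with GFP or ORF57-GFP plus an intronless ORF47 reporter, then exposed to DMSO or test compound for 18 h. RNA taken from whole-cell and cytoplasmic fractions. ORF47 measured by qRT-PCR, normalised to GAPDH, ΔΔCT. n = 3, unpaired t test.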

HSV-1 [7] = experiment: Infectious HSV-1 virion production; format: cell-based
[8] = system: KSHV latent nuclear antigen (LANA); experiment: LANA immunoblotting; format: cell-based; conditions: immunoblot, range of concentrations
hTREX-UAP56 interaction = hTREX-UAP56 interaction (Homo sapiens, UniProt Q13838); experiment: Co-immunoprecipitation of endogenous hTREX with UAP56; format: cell-based; conditions: up to 0.5 mM added to the lysate
HSV-1 [9] = experiment: HSV-1 plaque assay after primary infection; format: cell-based; conditions: increasing concentrations, HFF cells
In short: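 HFF (2×10^5) infected with HSV-1 at MOI 0.001 for 1 h and washed twice in PBS. Cells then overlaid with plaque agar (growth medium 1:1 with 2% agarose, 37°C) holding test compound or DMSO (0.1% final). Agarose lifted at 96 h, cells fixed 10 min in 4% paraformaldehyde, stained with 0.5% crystal violet, plaques counted by eye. Lysis also imaged directly.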

[10] = system: KSHV viral load in TREx BCBL1-Rta cells; experiment: KSHV replication assay; format: cell-based; conditions: for EC50: read-out: EC50 72 h (μM) (Viral load)
[11] = target: purified recombinant UAP56 (GST-UAP56) (Homo sapiens, UniProt Q13838); experiment: UAP56 ATPase assay; format: biochemical
In short: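 2.5 μM GST-UAP56 (E. coli BL-21, glutathione-eluted, buffer-exchanged) with 50 μM yeast tRNA, 35 μM ATP, 2 mM MgCl2, 50 mM KCl, 50 mM Tris/HCl pH 7.6. Screening at 100 μM final compound. IC50 series delivered in DMSO (1% of reaction). 37°C, 30 min, remaining ATP read by Kinase-Glo luminescence. Biological replicates.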

[12] = MTS cell viability assay, TREx BCBL1-Rta; format: cell-based, human; conditions: human, TREx BCBL1-Rta cells
In short: as §1

[13] = reactivated TREx BCBL1-Rta, 72 h, qPCR, mean ± s.e.m.

Chain of purified recombinant UAP56 (GST-UAP56) (Q13838 whole entry): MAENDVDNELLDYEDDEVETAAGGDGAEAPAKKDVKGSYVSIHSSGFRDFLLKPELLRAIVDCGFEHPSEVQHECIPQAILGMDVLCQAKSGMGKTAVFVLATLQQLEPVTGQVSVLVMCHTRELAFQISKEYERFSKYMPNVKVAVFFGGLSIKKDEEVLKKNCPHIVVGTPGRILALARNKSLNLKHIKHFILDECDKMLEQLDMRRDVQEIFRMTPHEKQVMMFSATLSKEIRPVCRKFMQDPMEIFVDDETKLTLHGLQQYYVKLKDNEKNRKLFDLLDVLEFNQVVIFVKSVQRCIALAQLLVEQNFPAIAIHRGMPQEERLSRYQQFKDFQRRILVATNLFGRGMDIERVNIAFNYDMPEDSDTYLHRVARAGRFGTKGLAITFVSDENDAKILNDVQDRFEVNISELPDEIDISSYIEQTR
Chain of ORF57-UAP56 interaction (P82979 2-210): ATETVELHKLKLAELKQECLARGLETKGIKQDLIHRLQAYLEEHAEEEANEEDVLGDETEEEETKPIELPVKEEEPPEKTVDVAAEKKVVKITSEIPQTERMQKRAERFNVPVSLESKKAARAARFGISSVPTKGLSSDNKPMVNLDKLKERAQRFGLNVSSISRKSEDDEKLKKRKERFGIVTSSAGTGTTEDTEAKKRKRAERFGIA
Chain of ORF57-UAP56 interaction (Q13838 2-428): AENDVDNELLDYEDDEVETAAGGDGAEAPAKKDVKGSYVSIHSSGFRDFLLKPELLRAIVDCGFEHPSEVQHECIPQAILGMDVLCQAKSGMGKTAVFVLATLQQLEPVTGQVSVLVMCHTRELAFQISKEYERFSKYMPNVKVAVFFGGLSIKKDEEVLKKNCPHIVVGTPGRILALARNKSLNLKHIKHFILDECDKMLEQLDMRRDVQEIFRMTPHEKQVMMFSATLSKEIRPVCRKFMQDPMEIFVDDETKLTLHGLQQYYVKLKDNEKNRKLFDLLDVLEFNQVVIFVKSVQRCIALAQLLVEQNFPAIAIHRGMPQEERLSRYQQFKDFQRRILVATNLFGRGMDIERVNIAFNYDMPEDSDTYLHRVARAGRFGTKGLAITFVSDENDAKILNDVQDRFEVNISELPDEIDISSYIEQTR
Chain of recombinant GST-UAP56 (Q13838 whole entry): as the sequence (Q13838 whole entry) above
Chain of ADP-bound purified recombinant UAP56 (Q13838 whole entry): as above
Chain of hTREX-UAP56 interaction (Q13838 2-428): as the sequence (Q13838 2-428) above
Chain of hTREX-UAP56 interaction (P82979 2-210, further chain): as the sequence (P82979 2-210) above

Nc1ncnc2c1ncn2[C@@H]1O[C@H](COP(=O)(O)OP(=O)(O)O)[C@@H](O)[C@H]1O [ADP]
effect of nucleotide on ORF57-UAP56/hTREX interaction (ORF57-UAP56 interaction): disrupted

Nc1ncnc2c1ncn2[C@@H]1O[C@H](COP(=O)(O)OP(=O)(O)OP(=O)(O)O)[C@@H](O)[C@H]1O [ATP]
effect of nucleotide on ORF57-UAP56/hTREX interaction (ORF57-UAP56 interaction): enhanced
Kd (recombinant GST-UAP56): 30.1 ± 4.5 µM

Nc1ncnc2c1ncn2[C@@H]1O[C@H](CO[P@](=O)(O)O[P@](=O)(O)O[P@@](=O)(O)S)[C@@H](O)[C@H]1O [ATPγS, Adenosine 5′-O-(3-thio)triphosphate]
effect of nucleotide on ORF57-UAP56/hTREX interaction (ORF57-UAP56 interaction): significantly inhibited

CCc1cc(-c2n[nH]c(C)c2-c2ccc3c(c2)OCCO3)c(O)cc1O [CCT018159]
apoptosis (TREx BCBL1-Rta cells [1]): no increase in apoptosis
Ki (HSP90): 1.8 ± 0.3 µM
non-cytotoxic concentrations (HEK-293T cells): < 15 µM
reduction of viral mRNA in re-infected cells versus controls (KSHV): 80%
mode of inhibition (ADP displacement) ([2]; ADP-bound UAP56, increasing concentrations): ATP/ADP-competitive inhibitor
IC50 ([2]; read-out: IC50 (ADP displacement)): ~60 µM
mCP expression ([3]; at 2.5 μM): marked reduction
concentrations at which mCP inhibition occurred ([3]; immunoblot): 1 to 2.5 µM
EC50 ([3]; reactivated TREx BCBL1-Rta, 24 h, mean ± s.e.m.): 0.6 ± 0.1 µM
reduction of HCMV virion production (HCMV; 1 μM): 50%
reduction of HCMV virion production (HCMV; 2.5 μM): over 99%
CC50 (TREx BCBL1-Rta cells [4]; read-out: CC50 24 h (μM) (Cell viability), 24 h): 21.1 ± 1.6 µM
CC50 (TREx BCBL1-Rta cells [4]; read-out: CC50 72 h (μM) (Cell viability), 72 h): 16.6 ± 1.1 µM
effect on ORF57-mediated nuclear retention of poly(A) RNA [5]: nuclear retention was lost
effect on ORF57-mediated ORF47 mRNA stabilization and export [6]: abolished
reduction in infected cells (HSV-1 re-infection) (HSV-1 [7]; 2.5 μM): 50%
reduction in infected cells (HSV-1 re-infection) (HSV-1 [7]; 5 μM): 95%
Kd (recombinant GST-UAP56): 76 ± 3.8 µM
LANA degradation [8]: no LANA degradation
effect on hTREX-UAP56 interaction (hTREX-UAP56 interaction): did not inhibit
cell lysis, plaque size and plaque number (HSV-1 [9]): dramatically decreased
potency of antiviral effect relative to IC50 on purified UAP56 ([10]; discussion): 30 fold
concentration of antiviral effect ([10]; discussion, assay not specified): around 2 μM
EC50 [10, 13]: 1.1 ± 0.1 µM
reduction of UAP56 activity ([11]; at 100 μM (compound screening)): > 70%

CCc1cc(-c2n[nH]c(C)c2-c2ccc(OC)cc2)c(O)cc1O [Cmpd. 3, 4-Ethyl-6-(4-(4-methoxyphenyl)-3-methyl-1H-pyrazol-5-yl)benzene-1,3-diol]
EC50 ([3]; Human gammaherpesvirus 8, 24 h): 2.4 ± 0.4 µM
CC50 at 24 h [12]: 27.9 ± 2.7 µM
CC50 at 72 h [12]: 14.7 ± 0.5 µM
EC50 ([10]; Human gammaherpesvirus 8, 72 h): 2.7 ± 0.2 µM
IC50 [11]: 88.7 ± 7.9 µM

CCc1cc(-c2n[nH]c(C(=O)O)c2-c2ccc(OC)cc2)c(O)cc1O [Cmpd. 4, 3-(5-Ethyl-2,4-dihydroxyphenyl)-4-(4-methoxyphenyl)-1H-pyrazole-5-carboxylic acid]
EC50 ([3]; Human gammaherpesvirus 8, 24 h): > 1000 µM
CC50 at 24 h [12]: ~820 µM
CC50 at 72 h [12]: > 1000 µM
EC50 ([10]; Human gammaherpesvirus 8, 72 h): 138 ± 45.2 µM
IC50 [11]: > 1000 µM

CO[C@H]1/C=C\C=C(/C)C(=O)NC2=CC(=O)C(NCCN(C)C)=C(C[C@@H](C)C[C@H](OC)[C@H](O)[C@@H](C)/C=C(\C)[C@@H]1OC(N)=O)C2=O [Compound 17-DMAG]
apoptosis (TREx BCBL1-Rta cells [1]): increased levels of apoptosis and necrosis
effect on ORF57-mediated nuclear retention of poly(A) RNA [5]: failed to relieve
LANA degradation [8]: enhanced
EC50 [10, 13]: 0.04 ± 0.01 µM
UAP56 ATPase inhibition ([11]; Supplementary Fig. 2a): no UAP56 ATPase inhibition
